Data set [1] concerns the target TOP1 (Bos taurus, UniProt F1MN93). Put plainly: TOP1-mediated pBR322 DNA relaxation assay. Format: biochemical. As to conditions: 100 μmol/L.
Data set [2] deals with γH2AX in HCT116 cells. In words: Western blot for γH2AX. Format: cell-based, human. As to conditions: 0.5 and 5 μmol/L, 24 h. A digest of the protocol:
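HCT116 seeded at 35 × 10^4 cells/well, treated 24 h with test compound or vehicle. Cells washed in cold PBS, lysed 30 min on ice in RIPA with protease and phosphatase inhibitors, protein quantified by BCA. 30 μg resolved by SDS-PAGE, transferred to PVDF, blocked 2 h in 5% BSA, primary antibody overnight at 4 °C, secondary 1.5 h, infrared imaging.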
In general terms: A western blot detects proteins with antibodies after separation by electrophoresis.

The target in data set [3] is TOP2α (Homo sapiens, UniProt P11388). In words: TOP2-mediated pBR322 DNA relaxation assay. Format: biochemical.
Sequence of TOP2α (P11388 whole entry): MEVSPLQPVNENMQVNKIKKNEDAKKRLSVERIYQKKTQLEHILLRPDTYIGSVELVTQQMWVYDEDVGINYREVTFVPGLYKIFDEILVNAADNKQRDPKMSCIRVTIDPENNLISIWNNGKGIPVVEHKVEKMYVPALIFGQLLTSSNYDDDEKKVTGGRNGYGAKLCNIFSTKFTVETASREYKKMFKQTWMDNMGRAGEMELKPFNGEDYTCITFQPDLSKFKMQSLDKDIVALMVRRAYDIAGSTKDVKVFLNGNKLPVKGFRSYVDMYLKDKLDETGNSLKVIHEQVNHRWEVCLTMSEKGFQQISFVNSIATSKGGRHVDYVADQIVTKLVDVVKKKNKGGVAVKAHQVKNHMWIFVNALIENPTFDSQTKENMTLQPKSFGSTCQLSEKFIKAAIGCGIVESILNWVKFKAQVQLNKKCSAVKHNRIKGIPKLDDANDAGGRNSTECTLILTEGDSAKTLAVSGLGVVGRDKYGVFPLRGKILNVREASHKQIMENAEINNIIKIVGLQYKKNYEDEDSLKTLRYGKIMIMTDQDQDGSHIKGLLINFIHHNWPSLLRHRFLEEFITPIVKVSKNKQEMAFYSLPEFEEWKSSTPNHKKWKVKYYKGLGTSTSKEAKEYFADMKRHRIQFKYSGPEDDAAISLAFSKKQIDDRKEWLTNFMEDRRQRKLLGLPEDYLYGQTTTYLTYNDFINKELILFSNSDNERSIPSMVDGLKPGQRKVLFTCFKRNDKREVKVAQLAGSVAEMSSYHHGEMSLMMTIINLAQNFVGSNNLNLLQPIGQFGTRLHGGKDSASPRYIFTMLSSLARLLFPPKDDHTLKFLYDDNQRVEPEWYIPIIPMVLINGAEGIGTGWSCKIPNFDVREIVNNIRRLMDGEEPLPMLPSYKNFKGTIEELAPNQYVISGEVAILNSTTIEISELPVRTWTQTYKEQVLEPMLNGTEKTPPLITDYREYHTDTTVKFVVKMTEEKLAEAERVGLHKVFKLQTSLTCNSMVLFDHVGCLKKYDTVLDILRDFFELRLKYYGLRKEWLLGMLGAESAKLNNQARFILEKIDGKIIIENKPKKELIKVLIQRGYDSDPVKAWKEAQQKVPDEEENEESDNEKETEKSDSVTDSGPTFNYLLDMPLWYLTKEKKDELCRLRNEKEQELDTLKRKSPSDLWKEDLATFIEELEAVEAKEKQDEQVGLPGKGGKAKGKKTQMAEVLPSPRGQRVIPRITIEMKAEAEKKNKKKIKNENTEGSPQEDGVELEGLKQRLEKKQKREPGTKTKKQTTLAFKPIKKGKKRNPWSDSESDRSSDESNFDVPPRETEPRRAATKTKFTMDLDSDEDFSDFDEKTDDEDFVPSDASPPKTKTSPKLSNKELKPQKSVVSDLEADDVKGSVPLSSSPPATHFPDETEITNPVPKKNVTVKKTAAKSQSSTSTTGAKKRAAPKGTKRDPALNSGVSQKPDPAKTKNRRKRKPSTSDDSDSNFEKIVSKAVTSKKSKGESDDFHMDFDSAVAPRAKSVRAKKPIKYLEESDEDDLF
The subject of data set [4] is HCT116 (colon cancer). Put plainly: In vitro cell viability assay. It is filed as cell-based. The note with it: Homo sapiens.
For data set [5], the system named is HCT116, MCF-7 and A549 cell lines. Put plainly: In vitro cell viability assay. Format: cell-based. The note with it: Homo sapiens, read-out: IC50 range against the three tested cell lines. The gist of the method:
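Cells were grown in 10% FBS at 37 °C, 5% CO2, seeded in DMEM and held 24 h to 60%–70% confluency. They were then exposed to graded test compound concentrations or vehicle for 48 h. 10% CCK8 was added for 1–4 h at 37 °C and absorbance read at 450. IC50 was computed by the Logit method; three experiments.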

In data set [6] the target is human recombinant HDAC1 enzyme (Homo sapiens, UniProt Q13547). In words: HDACs activity assay, HDAC1. It is filed as biochemical.
Sequence of human recombinant HDAC1 enzyme (Q13547 whole entry): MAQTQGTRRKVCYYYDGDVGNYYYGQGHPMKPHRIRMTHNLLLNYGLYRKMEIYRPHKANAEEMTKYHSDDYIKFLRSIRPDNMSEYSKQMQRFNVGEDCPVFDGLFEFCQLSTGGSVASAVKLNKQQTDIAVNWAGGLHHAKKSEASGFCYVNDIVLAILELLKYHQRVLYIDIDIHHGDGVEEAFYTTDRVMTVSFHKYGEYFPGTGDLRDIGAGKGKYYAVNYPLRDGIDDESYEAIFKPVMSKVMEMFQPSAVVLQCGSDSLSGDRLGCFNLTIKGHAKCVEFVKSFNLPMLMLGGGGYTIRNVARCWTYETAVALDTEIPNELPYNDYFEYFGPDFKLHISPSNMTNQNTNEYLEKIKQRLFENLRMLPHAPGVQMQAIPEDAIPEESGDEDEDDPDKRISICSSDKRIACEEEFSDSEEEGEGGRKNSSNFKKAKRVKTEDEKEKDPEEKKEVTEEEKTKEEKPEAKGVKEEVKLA
The test system of data set [7] is MCF-7 (breast cancer). Put plainly: In vitro cell viability assay. Format: cell-based. As to conditions: Homo sapiens, MCF7, 48 h, read-out: IC50 MCF-7.
Data set [8] concerns A549 (lung cancer). Put plainly: In vitro cell viability assay. Format: cell-based. As to conditions: Homo sapiens, A549, 48 h, read-out: IC50 A549.
A short description of data set [9]: In vitro metabolic stability in mice liver microsomes. Format: in vitro ADME. As to conditions: female, ICR, mouse, liver microsomes, pH 7.4. A general note: Liver microsomes are vesicles of endoplasmic reticulum, rich in cytochrome P450 enzymes.
Data set [10] has as its system HCT116 xenograft. Put plainly: In vivo tumor growth inhibition assay against HCT116 xenograft. As to conditions: bid.
The subject of data set [11] is hematological cell lines (HL60, K562 and HEL). In words: Antiproliferative activity, hematological cell lines together. It is filed as cell-based. The note with it: read-out: IC50 range toward hematological cell lines.
Where [12] appears, read: HCT-116, 48 h, read-out: IC50 HCT116.

Read-outs that look alike come from different tables or passages of the source.

Sequence of TOP1 (F1MN93 1-767): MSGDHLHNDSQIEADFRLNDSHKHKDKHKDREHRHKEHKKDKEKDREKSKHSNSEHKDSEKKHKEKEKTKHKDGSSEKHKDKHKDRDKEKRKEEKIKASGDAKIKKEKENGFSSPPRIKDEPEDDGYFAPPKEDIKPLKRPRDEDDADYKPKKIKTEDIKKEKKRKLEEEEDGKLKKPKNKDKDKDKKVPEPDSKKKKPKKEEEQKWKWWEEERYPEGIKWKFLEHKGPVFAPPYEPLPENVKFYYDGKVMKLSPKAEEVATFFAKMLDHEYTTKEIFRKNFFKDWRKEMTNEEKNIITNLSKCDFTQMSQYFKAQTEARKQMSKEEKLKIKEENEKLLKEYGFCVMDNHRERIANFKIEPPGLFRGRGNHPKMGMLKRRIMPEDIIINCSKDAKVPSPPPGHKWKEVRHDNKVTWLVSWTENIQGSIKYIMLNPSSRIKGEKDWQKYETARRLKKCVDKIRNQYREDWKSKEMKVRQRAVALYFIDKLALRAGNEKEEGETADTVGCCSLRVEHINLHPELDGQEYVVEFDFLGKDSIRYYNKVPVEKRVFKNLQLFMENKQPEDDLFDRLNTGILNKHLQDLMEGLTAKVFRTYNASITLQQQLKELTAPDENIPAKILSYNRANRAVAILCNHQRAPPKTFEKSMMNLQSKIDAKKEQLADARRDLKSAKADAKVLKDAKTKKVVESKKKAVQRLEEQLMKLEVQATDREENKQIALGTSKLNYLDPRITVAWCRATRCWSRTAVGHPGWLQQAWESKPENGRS

As for `CC[C@@]1(O)C(=O)OCc2c1cc1n(c2=O)Cc2cc3ccccc3nc2-1` [CPT, Camptothecin], in [1], the “TOP1 relaxation activity (supercoiled DNA band)” value is listed as “obviously supercoiled DNA accumulation”.
Regarding `O=C(CCCCCCC(=O)Nc1ccccc1)NO` [Compound 1, vorinostat], the “Expression of γH2AX” value in data set [2] was “no increase”.
By IC50 is commonly meant the midpoint of a concentration-inhibition curve. Regarding `CN1c2ccccc2C(=O)N2[C@H](C(=O)NCCCCCCC(=O)NO)Cc3c([nH]c4ccccc34)[C@@H]12` [Compound 20a, (7S,13bS)-N-(7-(Hydroxyamino)-7-oxoheptyl)-14-methyl-5-oxo-5,7,8,13,13b,14-hexahydroindolo[2′,3′:3,4]pyrido[2,1-b]quinazoline-7-carboxamide], in data set [3] (100 μmol/L), the “TOP2 inhibitory activity (relaxation assay)” value (shortened to “TOP2 inhibitory activity”) was “inactive”. Besides, the IC50 was 7200 ± 520 nM in data set [4] (setting [12]); 7200 to 27000 nM in [5]; 27 ± 2.3 nM in data set [6]; 15000 ± 2500 nM in data set [7]; 27000 ± 2100 nM in [8].
As for `CN1c2ccccc2C(=O)N2[C@H](C(=O)NCCCCCC(=O)NO)Cc3c([nH]c4ccccc34)[C@@H]12` [Compound 20b, (7S,13bS)-N-(6-(Hydroxyamino)-6-oxohexyl)-14-methyl-5-oxo-5,7,8,13,13b,14-hexahydroindolo[2′,3′:3,4]pyrido[2,1-b]quinazoline-7-carboxamide], in [3] (100 μmol/L), the “TOP2 inhibitory activity” value is “inactive”. Also, the IC50 in data set [4] (setting [12]) is 11000 ± 1300 nM; in data set [6], 53 ± 4.5 nM; in data set [7], over 50000 nM; in [8] it was over 50000 nM.
As usually defined, the half-life is how long it takes for the measured level to halve. A higher half-life goes with slow loss. As for `CN1c2ccccc2C(=O)N2[C@H](C(=O)Nc3ccc(/C=C/C(=O)NO)cc3)Cc3c([nH]c4ccccc34)[C@@H]12` [Compound 25a, (7S,13bS)-N-(4-((E)-3-(Hydroxyamino)-3-oxoprop-1-en-1-yl)phenyl)-14-methyl-5-oxo-5,7,8,13,13b,14-hexahydroindolo[2′,3′:3,4]pyrido[2,1-b]quinazoline-7-carboxamide], the “TOP2 inhibitory activity” value in [3] (50 μmol/L) and in data set [3] (100 μmol/L) was “remarkable TOP2 inhibitory activities” each time. Further, in [9], the half-life at 1 μmol/L turned out to be 9.86 min. Also, the IC50 in data set [4] (setting [12]) was 630 ± 520 nM; in data set [11] it was 340 to 1000 nM; in data set [6] it was 89 ± 6.2 nM; in data set [7] it was 3000 ± 250 nM; in [8], 10000 ± 1200 nM. In addition, in data set [10] (20 mg/kg, i.p., 14 consecutive days), the “Tumor growth inhibition (TGI)” value came to 2.2%.
On to `CN1c2ccccc2C(=O)N2[C@H](C(=O)Nc3cccc(/C=C/C(=O)NO)c3)Cc3c([nH]c4ccccc34)[C@@H]12` [Compound 25b, (7S,13bS)-N-(3-((E)-3-(Hydroxyamino)-3-oxoprop-1-en-1-yl)phenyl)-14-methyl-5-oxo-5,7,8,13,13b,14-hexahydroindolo[2′,3′:3,4]pyrido[2,1-b]quinazoline-7-carboxamide], for which the “TOP2 inhibitory activity” value in data set [3] (50 μmol/L) and in [3] (100 μmol/L) was “remarkable TOP2 inhibitory activities” throughout. For the same compound, the IC50 in [4] (setting [12]) is 520 ± 360 nM; in data set [6], 31 ± 2.3 nM; in data set [7], 2200 ± 180 nM; in [8] it was 15000 ± 1400 nM.
With `CN1c2ccc(F)cc2C(=O)N2[C@H](C(=O)Nc3ccc(C(=O)Nc4ccccc4N)cc3)Cc3c([nH]c4ccccc34)[C@@H]12` [Compound 30b, (7S,13bS)-N-(4-((2-Aminophenyl)carbamoyl)phenyl)-3-fluoro-14-methyl-5-oxo-5,7,8,13,13b,14-hexahydroindolo[2′,3′:3,4]pyrido[2,1-b]quinazoline-7-carboxamide], the IC50 is 2400 ± 220 nM in data set [4] (setting [12]); 3600 nM in [4] (HCT-116, read-out: IC50 HCT116); 180 ± 20 nM in data set [6]; over 50000 nM in data set [7]; 7900 ± 680 nM in data set [8].
Take `CN1c2ccccc2C(=O)N2[C@H](C(=O)Nc3ccc(C(=O)NO)cc3)Cc3c([nH]c4ccccc34)[C@@H]12` [Compound 32, (7S,13bS)-N-(4-(Hydroxycarbamoyl)phenyl)-14-methyl-5-oxo-5,7,8,13,13b,14-hexahydroindolo[2′,3':3,4]pyrido[2,1-b]quinazoline-7-carboxamide]: the “TOP2 inhibitory activity” value in data set [3] (50 μmol/L) and in [3] (100 μmol/L) was “remarkable TOP2 inhibitory activities” in each case. For the same compound, the IC50 is 2200 ± 180 nM in [4] (setting [12]), 260 ± 24 nM in data set [6], 13000 ± 1400 nM in data set [7] and 11000 ± 1200 nM in data set [8].
In the case of `CN1c2ccccc2C(=O)N2[C@@H](C(=O)Nc3ccc(/C=C/C(=O)NO)cc3)Cc3c([nH]c4ccccc34)[C@H]12` [ent-25a, (7R,13bR)-N-(4-((E)-3-(Hydroxyamino)-3-oxoprop-1-en-1-yl)phenyl)-14-methyl-5-oxo-5,7,8,13,13b,14-hexahydroindolo[2′,3′:3,4]pyrido[2,1-b]quinazoline-7-carboxamide], the IC50 in data set [4] (setting [12]) was 530 ± 450 nM; in data set [6], 18 ± 1.6 nM; in data set [7], 1600 ± 140 nM; in data set [8] it was 2800 ± 220 nM.
Taken in the same sequence, the figures for `CN1c2ccccc2C(=O)N2[C@@H](C(=O)Nc3cccc(/C=C/C(=O)NO)c3)Cc3c([nH]c4ccccc34)[C@H]12` [ent-25b, (7R,13bR)-N-(3-((E)-3-(Hydroxyamino)-3-oxoprop-1-en-1-yl)phenyl)-14-methyl-5-oxo-5,7,8,13,13b,14-hexahydroindolo[2′,3′:3,4]pyrido[2,1-b]quinazoline-7-carboxamide] were 3100 ± 280 nM, 10 ± 0.6 nM, 12000 ± 1500 nM and 20000 ± 2400 nM.
In the case of `CN1c2ccccc2C(=O)N2[C@@H](C(=O)Nc3ccc(C(=O)Nc4ccccc4N)cc3)Cc3c([nH]c4ccccc34)[C@H]12` [ent-30a, (7R,13bR)-N-(4-((2-Aminophenyl)carbamoyl)phenyl)-14-methyl-5-oxo-5,7,8,13,13b,14-hexahydroindolo[2′,3′:3,4]pyrido[2,1-b]quinazoline-7-carboxamide], the IC50 in data set [4] (setting [12]) was determined as 2900 ± 2000 nM; in data set [6] it was 22 ± 2.1 nM; in data set [7], 17000 ± 1800 nM; in data set [8] it was 5400 ± 480 nM.
Taken in the same sequence, the figures for `CN1c2ccccc2C(=O)N2[C@@H](C(=O)Nc3ccc(C(=O)NO)cc3)Cc3c([nH]c4ccccc34)[C@H]12` [ent-32, (7R,13bR)-N-(4-(Hydroxycarbamoyl)phenyl)-14-methyl-5-oxo-5,7,8,13,13b,14-hexahydroindolo[2′,3′:3,4]pyrido[2,1-b]quinazoline-7-carboxamide] were 1600 ± 130 nM, 10 ± 0.8 nM, 5300 ± 500 nM and 12000 ± 1500 nM.
“Evodiamine [Compound 6, reference compound]”: the “Tumor growth inhibition (TGI)” value in [10] (150 mg/kg, p.o., 21 days (dose of the combination not given)) is 45.53%. The “Expression of γH2AX” value in data set [2] is on record as “no increase”.

The values above are taken from PMC7452071 (Acta Pharmaceutica Sinica. B, 2019).
